{"source": "ChEMBL document CHEMBL4308913", "about": "“In silico, NMR and pharmacological evaluation of an hydroxyoxindole cholinesterase inhibitor” (Bioorg Med Chem, 2019)", "key": {"[1]": {"molecular_target": "T1, Cholinesterase (Equus caballus, UniProt P81908)", "T1 sequence (P81908 whole entry)": "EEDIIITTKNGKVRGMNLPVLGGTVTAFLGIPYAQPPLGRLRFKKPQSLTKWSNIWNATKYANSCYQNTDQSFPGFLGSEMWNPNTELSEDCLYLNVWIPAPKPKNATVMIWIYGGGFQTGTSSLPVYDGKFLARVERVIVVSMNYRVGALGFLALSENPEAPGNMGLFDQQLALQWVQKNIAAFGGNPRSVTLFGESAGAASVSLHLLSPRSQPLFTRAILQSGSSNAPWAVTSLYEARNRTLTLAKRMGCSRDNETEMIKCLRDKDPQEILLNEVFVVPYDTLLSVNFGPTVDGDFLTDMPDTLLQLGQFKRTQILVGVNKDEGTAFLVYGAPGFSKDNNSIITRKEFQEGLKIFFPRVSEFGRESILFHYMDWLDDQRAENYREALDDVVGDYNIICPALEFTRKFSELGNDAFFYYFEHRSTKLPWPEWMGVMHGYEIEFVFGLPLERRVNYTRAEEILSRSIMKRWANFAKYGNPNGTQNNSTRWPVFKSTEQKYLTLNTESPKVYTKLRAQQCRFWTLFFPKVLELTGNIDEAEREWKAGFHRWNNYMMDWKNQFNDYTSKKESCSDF", "assay": "Inhibition of equine serum BuChE"}, "[2]": {"molecular_target": "Acetylcholinesterase (Electrophorus electricus, UniProt O42275)", "sequence (O42275 whole entry)": "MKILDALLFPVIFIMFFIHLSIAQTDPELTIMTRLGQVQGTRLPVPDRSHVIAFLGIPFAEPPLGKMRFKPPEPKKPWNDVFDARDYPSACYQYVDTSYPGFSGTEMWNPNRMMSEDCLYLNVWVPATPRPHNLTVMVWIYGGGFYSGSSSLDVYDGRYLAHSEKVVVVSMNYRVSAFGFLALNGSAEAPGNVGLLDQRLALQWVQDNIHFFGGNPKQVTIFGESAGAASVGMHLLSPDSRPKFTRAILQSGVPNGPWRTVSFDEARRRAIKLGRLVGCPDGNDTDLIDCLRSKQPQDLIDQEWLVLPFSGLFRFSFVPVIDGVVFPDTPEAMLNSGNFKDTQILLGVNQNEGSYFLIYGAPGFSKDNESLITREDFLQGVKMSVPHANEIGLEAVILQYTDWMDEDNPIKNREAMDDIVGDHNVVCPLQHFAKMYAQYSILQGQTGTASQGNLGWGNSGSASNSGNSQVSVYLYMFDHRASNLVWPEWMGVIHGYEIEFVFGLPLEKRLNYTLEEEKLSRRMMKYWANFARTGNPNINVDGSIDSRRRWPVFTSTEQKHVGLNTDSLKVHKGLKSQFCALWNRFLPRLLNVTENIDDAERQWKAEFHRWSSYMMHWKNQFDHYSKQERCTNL", "assay": "Inhibition of electrophorus electricus AChE"}, "[3]": {"tested_on": "Artemia salina", "assay": "Toxicity against Artemia salina larvae assessed as larval mortality after 24 hrs", "type": "organism-based", "conditions": "in vivo", "summary_of_the_method": "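A. salina nauplii were run per the Artoxkit M protocol: samples in saline were diluted 1:10 into saline medium, 10 larvae per well. Plates were held 24 h at 25 °C, and dead nauplii were counted by stereomicroscope. There were nine repeats per concentration, and LC50 came from dose-response. Negative controls were saline with and without 5% DMSO; potassium dichromate positive control ran 3.125–150 μg mL-1.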"}, "[4]": {"tested_on": "Artemia salina", "assay": "Toxicity against Artemia salina larvae assessed as larval mortality at 100 ug/mL after 24 hrs relative to control", "type": "organism-based", "conditions": "in vivo"}, "[5]": {"molecular_target": "T1, Cholinesterase", "assay": "Reversible competitive inhibition of equine BuChE by Lineweaver-burk plot analysis"}, "[6]": {"tested_on": "Mus musculus", "assay": "In vivo inhibition of BuChE in Swiss mouse liver at 3 to 6 mg/kg, iv by Ellman's assay", "type": "functional, organism-based"}, "[7]": {"molecular_target": "Cholinesterase (Mus musculus, UniProt Q03311)", "sequence (Q03311 whole entry)": "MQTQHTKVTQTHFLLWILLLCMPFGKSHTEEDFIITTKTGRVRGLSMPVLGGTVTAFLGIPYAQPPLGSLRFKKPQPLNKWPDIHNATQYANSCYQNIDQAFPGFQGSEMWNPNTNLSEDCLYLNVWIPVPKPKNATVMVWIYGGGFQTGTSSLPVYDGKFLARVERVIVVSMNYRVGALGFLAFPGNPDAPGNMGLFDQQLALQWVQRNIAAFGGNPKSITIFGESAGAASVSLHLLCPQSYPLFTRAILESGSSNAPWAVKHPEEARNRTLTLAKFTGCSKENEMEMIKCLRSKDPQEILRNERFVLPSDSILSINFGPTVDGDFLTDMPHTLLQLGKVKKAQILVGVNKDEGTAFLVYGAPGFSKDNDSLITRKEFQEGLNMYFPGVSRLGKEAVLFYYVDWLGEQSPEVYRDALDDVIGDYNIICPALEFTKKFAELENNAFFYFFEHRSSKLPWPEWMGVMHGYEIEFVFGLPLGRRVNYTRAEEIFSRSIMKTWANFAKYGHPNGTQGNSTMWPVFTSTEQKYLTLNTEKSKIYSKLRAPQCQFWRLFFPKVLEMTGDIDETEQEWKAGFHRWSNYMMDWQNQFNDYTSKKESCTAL", "assay": "Inhibition of BuChE in Swiss mouse liver homogenate by Ellman's assay", "type": "tissue-based", "summary_of_the_method": "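Swiss mouse livers from 8-week-old males were washed in ice-cold 0.2 M potassium phosphate, pH 7.6, then homogenized 1:10 w/v in 0.1 M phosphate, pH 7.6. Homogenates were spun at 1000 g, 4 °C, 15 min. Compounds were made up in 0.2 M phosphate, pH 7.6. Activity was read by modified Ellman's method, with protein by Lowry. IC50 came from dose-response, triplicate means ± SD.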"}, "[8]": {"assay": "Toxicity against Artemia salina larvae assessed as larval mortality at 1000 ug/mL after 24 hrs relative to control", "type": "organism-based", "conditions": "in vivo, at 1000 µg/mL"}, "[9]": {"molecular_target": "Cholinesterase (Equus caballus) (UniProt P81908)", "sequence (P81908 whole entry)": "as the sequence (P81908 whole entry) above", "assay": "Competitive inhibition of equine BuChE by Cornish-Bowden analysis"}, "[10]": {"molecular_target": "T2, Acetylcholinesterase (Mus musculus, UniProt P21836)", "T2 sequence (P21836 whole entry)": "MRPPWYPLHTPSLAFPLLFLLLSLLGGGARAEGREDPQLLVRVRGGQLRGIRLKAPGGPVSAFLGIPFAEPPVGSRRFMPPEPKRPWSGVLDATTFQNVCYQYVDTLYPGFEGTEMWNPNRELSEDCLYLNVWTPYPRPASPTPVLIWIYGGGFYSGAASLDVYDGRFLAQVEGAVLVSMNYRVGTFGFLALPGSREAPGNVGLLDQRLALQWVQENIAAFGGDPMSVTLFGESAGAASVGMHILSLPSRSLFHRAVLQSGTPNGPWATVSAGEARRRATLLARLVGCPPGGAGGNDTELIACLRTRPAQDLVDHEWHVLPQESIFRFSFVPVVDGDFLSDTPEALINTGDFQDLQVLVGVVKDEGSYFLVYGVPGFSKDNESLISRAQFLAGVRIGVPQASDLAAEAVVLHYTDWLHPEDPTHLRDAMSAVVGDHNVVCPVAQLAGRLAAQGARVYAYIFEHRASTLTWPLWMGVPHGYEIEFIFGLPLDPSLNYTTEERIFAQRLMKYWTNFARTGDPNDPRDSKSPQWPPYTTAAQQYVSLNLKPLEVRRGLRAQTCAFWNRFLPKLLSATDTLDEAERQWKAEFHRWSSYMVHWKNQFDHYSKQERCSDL", "assay": "Inhibition of AChE in Swiss mouse liver homogenate using acetylthiocholine iodide as substrate by Ellman's assay"}, "[11]": {"assay": "Acute oral toxicity in Swiss mouse by OECD up and down test guideline method", "conditions": "in vivo"}, "[12]": {"assay": "Acute toxicity in iv dosed Swiss mouse", "conditions": "in vivo"}, "[13]": {"molecular_target": "T1, Cholinesterase", "assay": "Inhibition of equine serum BuChE after 15 mins"}}, "note": "pIC50, pKi: −log10 of the molar value. Calls of active or inactive are those of the source. No cut-off for these calls is given here."}
{"compound": "O=C1N(Cc2ccccc2)c2ccccc2C1(O)c1ccccc1", "note": "(racemic)", "values": [{"measurement": "pIC50", "setting": "[1]", "value": 5.13}, {"measurement": "pIC50", "setting": "[2]", "value": 3.62}]}
{"compound": "POTASSIUM DICHROMATE", "values": [{"measurement": "LC50", "setting": "[3]", "value": 15.04, "unit": "µg/mL"}, {"measurement": "Activity", "setting": "[4]", "value": 100, "unit": "%"}]}
{"compound": "Cl.O=C1N(CC2CCNCC2)c2ccccc2C1(O)c1ccccc1", "note": "(racemic)", "values": [{"measurement": "pKi", "setting": "[5]", "value": 4.39}, {"measurement": "pIC50", "setting": "[1]", "value": 4.74}, {"measurement": "inhibition", "setting": "[6]", "value": "Active"}, {"measurement": "pIC50", "setting": "[7]", "value": 3.36}, {"measurement": "mortality at 24 h, 1000 ug/mL", "setting": "[8]", "value": 5, "unit": "%"}, {"measurement": "inhibition", "setting": "[9]", "value": "Active"}, {"measurement": "pIC50", "setting": "[10]", "value": 3.25}, {"measurement": "pIC50", "setting": "[2]", "value": 3.30}, {"measurement": "LD50", "setting": "[11]", "value": 100, "unit": "mg/kg"}]}
{"compound": "COc1cc2c(cc1OC)C(=O)C(CC1CCN(Cc3ccccc3)CC1)C2", "note": "(stereo not drawn) [DONEPEZIL]", "values": [{"measurement": "LD50", "setting": "[12]", "value": 3.7, "unit": "mg/kg"}, {"measurement": "inhibition", "setting": "[6]", "value": "Active"}, {"measurement": "mortality at 24 h, 1000 ug/mL", "setting": "[8]", "value": 26, "unit": "%"}]}
{"compound": "O=C1N(CC2CCN(Cc3ccccc3)CC2)c2ccccc2C1(O)c1ccccc1", "note": "(racemic)", "values": [{"measurement": "pIC50", "setting": "[13]", "value": 5.18}, {"measurement": "pIC50", "setting": "[2]", "value": 3.71}]}
